Results reported in ChEMBL document CHEMBL1125290, “Bis basic substituted diaminobenzobisthiazoles as potential antiarthritic agents” (1992).

How the values were obtained:
Type in all cases: functional
Rattus norvegicus [1] = experiment: Antiinflammatory activity against carrageenan induced rat paw edema (CPE), dosed orally
How it was run: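 Male Sprague–Dawley rats (150 ± 10 g), five per group. Compound or vehicle given orally in 0.5% methylcellulose 1 h before subplantar injection of 0.1 mL 1% carrageenan in saline into the right hind paw. Paw volume measured by mercury displacement before dosing and 3 h after carrageenan; the difference is the edema volume. ANOVA with Dunnett's t test.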

Rattus norvegicus [2] = species on record: Rattus norvegicus; experiment: Antiinflammatory activity in D-adjuvant induced arthritis in rat measured by the change in body weight; parameters: concentration or dose not given beside the values
Rattus norvegicus [3] = experiment: Antiinflammatory activity against D-adjuvant arthritis in uninjected rat paw at the dose of 50 mg/kg by oral administration
How it was run: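 Rat developing adjuvant arthritis screen with oral dosing on a prophylactic protocol. Percent change in body weight versus untreated animals was recorded as a preliminary toxicity sign. Significance was assessed against controls by two-tailed Student's t test, p < 0.05.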

Rattus norvegicus [4] = experiment: Antiinflammatory activity against D-adjuvant arthritis in injected rat paw at the dose of 50 mg/kg by oral administration

CCN(CC)CC(=O)Nc1nc2c(s1)c(OC)c(Cl)c1nc(NC(=O)CN(CC)CC)sc12
Inhibition (Rattus norvegicus [1]): 17% | Activity (Rattus norvegicus [2]): -11% | inhibition in vivo at 50 mg/kg (Rattus norvegicus [3]): 8% | inhibition in vivo at 50 mg/kg (Rattus norvegicus [4]): 38%

CCN(CC)CC(=O)N(C)c1nc2c(ccc3sc(N(C)C(=O)CN(CC)CC)nc32)s1
Inhibition (Rattus norvegicus [1]): 21% | Activity (Rattus norvegicus [2]): 4% | inhibition in vivo at 50 mg/kg (Rattus norvegicus [3]): 34% | inhibition in vivo at 50 mg/kg (Rattus norvegicus [4]): 0%

CCOC(=O)c1c2sc(NC(=O)CN(CC)CC)nc2c(Cl)c2nc(NC(=O)CN(CC)CC)sc12
Inhibition (Rattus norvegicus [1]): 5% | Activity (Rattus norvegicus [2]): -16% | inhibition in vivo at 50 mg/kg (Rattus norvegicus [3]): 0% | inhibition in vivo at 50 mg/kg (Rattus norvegicus [4]): 0%

CCN(CC)CCCC(C)Nc1nc2cc3nc(NC(C)CCCN(CC)CC)sc3cc2s1 (centres undefined)
Inhibition (Rattus norvegicus [1]): 0% | Activity (Rattus norvegicus [2]): -17% | inhibition in vivo at 50 mg/kg (Rattus norvegicus [3]): 0% | inhibition in vivo at 50 mg/kg (Rattus norvegicus [4]): 0%

O=C(CNC1CC1)Nc1nc2cc3nc(NC(=O)CNC4CC4)sc3cc2s1
Inhibition (Rattus norvegicus [1]): 18% | Activity (Rattus norvegicus [2]): 14% | inhibition in vivo at 50 mg/kg (Rattus norvegicus [3]): 16% | inhibition in vivo at 50 mg/kg (Rattus norvegicus [4]): 0%

O=C(CN1CCN(c2ccc(F)cc2)CC1)Nc1nc2cc3nc(NC(=O)CN4CCN(c5ccc(F)cc5)CC4)sc3cc2s1
Inhibition (Rattus norvegicus [1]): 11% | Activity (Rattus norvegicus [2]): 12% | inhibition in vivo at 50 mg/kg (Rattus norvegicus [3]): 79% | inhibition in vivo at 50 mg/kg (Rattus norvegicus [4]): 41%

O=C(CN1CCCCC1CCO)Nc1nc2cc3nc(NC(=O)CN4CCCCC4CCO)sc3cc2s1 (centres undefined)
Inhibition (Rattus norvegicus [1]): 30% | Activity (Rattus norvegicus [2]): -9% | inhibition in vivo at 50 mg/kg (Rattus norvegicus [3]): 5% | inhibition in vivo at 50 mg/kg (Rattus norvegicus [4]): 4%

CCOC(=O)c1c2sc(N)nc2cc2nc(N)sc12
Inhibition (Rattus norvegicus [1]): 2% | Activity (Rattus norvegicus [2]): -14% | inhibition in vivo at 50 mg/kg (Rattus norvegicus [3]): 0% | inhibition in vivo at 50 mg/kg (Rattus norvegicus [4]): 23%

CN(CC(=O)Nc1nc2cc3nc(NC(=O)CN(C)C4CCCCCCC4)sc3cc2s1)C1CCCCCCC1
Inhibition (Rattus norvegicus [1]): 0% | Activity (Rattus norvegicus [2]): -3% | inhibition in vivo at 50 mg/kg (Rattus norvegicus [3]): 29% | inhibition in vivo at 50 mg/kg (Rattus norvegicus [4]): 22%

CCN(CC)C(=O)CNc1nc2cc3nc(NCC(=O)N(CC)CC)sc3cc2s1
Inhibition (Rattus norvegicus [1]): 5% | Activity (Rattus norvegicus [2]): -18% | inhibition in vivo at 50 mg/kg (Rattus norvegicus [3]): 55% | inhibition in vivo at 50 mg/kg (Rattus norvegicus [4]): 58%

CCOC(=O)CN1CCN(CC(=O)Nc2nc3cc4nc(NC(=O)CN5CCN(CC(=O)OCC)CC5)sc4cc3s2)CC1
Inhibition (Rattus norvegicus [1]): 14% | Activity (Rattus norvegicus [2]): -11% | inhibition in vivo at 50 mg/kg (Rattus norvegicus [3]): 0% | inhibition in vivo at 50 mg/kg (Rattus norvegicus [4]): 0%

CCN(CC)CC(=O)Nc1nc2cc3nc(NC(=O)CN(CC)CC)sc3c(C)c2s1.Cl.Cl
Inhibition (Rattus norvegicus [1]): 8% | Activity (Rattus norvegicus [2]): -37% | inhibition in vivo at 50 mg/kg (Rattus norvegicus [3]): 100% | inhibition in vivo at 50 mg/kg (Rattus norvegicus [4]): 59%

CCN(CC)CC(=O)Nc1nc2c(ccc3nc(NC(=O)CN(CC)CC)sc32)s1.Cl.Cl
Inhibition (Rattus norvegicus [1]): 0% | Activity (Rattus norvegicus [2]): -20% | inhibition in vivo at 50 mg/kg (Rattus norvegicus [3]): 36% | inhibition in vivo at 50 mg/kg (Rattus norvegicus [4]): 2%

CCN(CC)CC(=O)Nc1nc2cc3nc(NC(=O)CN(CC)CC)sc3c(N)c2s1
Inhibition (Rattus norvegicus [1]): 53% | Activity (Rattus norvegicus [2]): -35% | inhibition in vivo at 50 mg/kg (Rattus norvegicus [3]): 38% | inhibition in vivo at 50 mg/kg (Rattus norvegicus [4]): 26%

CC1CN(CC(=O)Nc2nc3cc4nc(NC(=O)CN5CC(C)NCC5C)sc4cc3s2)C(C)CN1.Cl.Cl.Cl.Cl (centres undefined)
Inhibition (Rattus norvegicus [1]): 0% | Activity (Rattus norvegicus [2]): -6% | inhibition in vivo at 50 mg/kg (Rattus norvegicus [3]): 0% | inhibition in vivo at 50 mg/kg (Rattus norvegicus [4]): 0%

CCOC(=O)c1c2sc(NC(=O)CN(CC)CC)nc2c(C)c2nc(NC(=O)CN(CC)CC)sc12
Inhibition (Rattus norvegicus [1]): 35% | Activity (Rattus norvegicus [2]): -12% | inhibition in vivo at 50 mg/kg (Rattus norvegicus [3]): 50% | inhibition in vivo at 50 mg/kg (Rattus norvegicus [4]): 15%

O=C(CN1CCNCC1)Nc1nc2cc3nc(NC(=O)CN4CCNCC4)sc3cc2s1
Inhibition (Rattus norvegicus [1]): 19% | Activity (Rattus norvegicus [2]): -9% | inhibition in vivo at 50 mg/kg (Rattus norvegicus [3]): 27% | inhibition in vivo at 50 mg/kg (Rattus norvegicus [4]): 31%

CCN(CC)CC(=O)Nc1nc2cc3nc(NC(=O)CN(CC)CC)sc3c(OC)c2s1
Inhibition (Rattus norvegicus [1]): 17% | Activity (Rattus norvegicus [2]): 10% | inhibition in vivo at 50 mg/kg (Rattus norvegicus [3]): 0% | inhibition in vivo at 50 mg/kg (Rattus norvegicus [4]): 19%

CN(C)CC(=O)Nc1nc2cc3nc(NC(=O)CN(C)C)sc3cc2s1
Inhibition (Rattus norvegicus [1]): 8% | Activity (Rattus norvegicus [2]): -37% | inhibition in vivo at 50 mg/kg (Rattus norvegicus [3]): 81% | inhibition in vivo at 50 mg/kg (Rattus norvegicus [4]): 1%

O=C(CNc1ccccc1)Nc1nc2cc3nc(NC(=O)CNc4ccccc4)sc3cc2s1
Inhibition (Rattus norvegicus [1]): 0% | Activity (Rattus norvegicus [2]): -11% | inhibition in vivo at 50 mg/kg (Rattus norvegicus [3]): 0% | inhibition in vivo at 50 mg/kg (Rattus norvegicus [4]): 0%

CCOC(=O)N1CCN(CC(=O)Nc2nc3cc4nc(NC(=O)CN5CCN(C(=O)OCC)CC5)sc4cc3s2)CC1.Cl.Cl
Inhibition (Rattus norvegicus [1]): 17% | Activity (Rattus norvegicus [2]): -17% | inhibition in vivo at 50 mg/kg (Rattus norvegicus [3]): 60% | inhibition in vivo at 50 mg/kg (Rattus norvegicus [4]): 26%

O=C(CN1CCC(Cc2ccccc2)CC1)Nc1nc2cc3nc(NC(=O)CN4CCC(Cc5ccccc5)CC4)sc3cc2s1
Inhibition (Rattus norvegicus [1]): 9% | Activity (Rattus norvegicus [2]): -16% | inhibition in vivo at 50 mg/kg (Rattus norvegicus [3]): 13% | inhibition in vivo at 50 mg/kg (Rattus norvegicus [4]): 15%

CCNC(=O)Nc1nc2cc3nc(NC(=O)NCC)sc3cc2s1
Inhibition (Rattus norvegicus [1]): 6% | Activity (Rattus norvegicus [2]): -1% | inhibition in vivo at 50 mg/kg (Rattus norvegicus [3]): 15% | inhibition in vivo at 50 mg/kg (Rattus norvegicus [4]): 0%

CCN(CC)CC(=O)Nc1nc2cc3nc(NC(=O)CN4CCCCC4)sc3cc2s1
Inhibition (Rattus norvegicus [1]): 20% | Activity (Rattus norvegicus [2]): -14% | inhibition in vivo at 50 mg/kg (Rattus norvegicus [3]): 58% | inhibition in vivo at 50 mg/kg (Rattus norvegicus [4]): 50%

O=C(CN1CCC(N2CCCCC2)CC1)Nc1nc2cc3nc(NC(=O)CN4CCC(N5CCCCC5)CC4)sc3cc2s1
Inhibition (Rattus norvegicus [1]): 0% | Activity (Rattus norvegicus [2]): -3% | inhibition in vivo at 50 mg/kg (Rattus norvegicus [3]): 38% | inhibition in vivo at 50 mg/kg (Rattus norvegicus [4]): 46%

CCN(CC)CC(=O)N(C)c1nc2cc3nc(N(C)C(=O)CN(CC)CC)sc3cc2s1.Cl.Cl
Inhibition (Rattus norvegicus [1]): 16% | Activity (Rattus norvegicus [2]): -16% | inhibition in vivo at 50 mg/kg (Rattus norvegicus [3]): 16% | inhibition in vivo at 50 mg/kg (Rattus norvegicus [4]): 0%

CCN(CC)CC(=O)Nc1nc2c(C)c3nc(NC(=O)CN(CC)CC)sc3c(Cl)c2s1
Inhibition (Rattus norvegicus [1]): 18% | Activity (Rattus norvegicus [2]): -37% | inhibition in vivo at 50 mg/kg (Rattus norvegicus [3]): 16% | inhibition in vivo at 50 mg/kg (Rattus norvegicus [4]): 42%

O=C(CN1CCC(c2ccccc2)CC1)Nc1nc2cc3nc(NC(=O)CN4CCC(c5ccccc5)CC4)sc3cc2s1
Inhibition (Rattus norvegicus [1]): 1% | Activity (Rattus norvegicus [2]): -12% | inhibition in vivo at 50 mg/kg (Rattus norvegicus [3]): 12% | inhibition in vivo at 50 mg/kg (Rattus norvegicus [4]): 40%

CCN(CC)CC(=O)N(CC)c1nc2cc3nc(N(CC)C(=O)CN(CC)CC)sc3cc2s1
Inhibition (Rattus norvegicus [1]): 18% | Activity (Rattus norvegicus [2]): -4% | inhibition in vivo at 50 mg/kg (Rattus norvegicus [3]): 0% | inhibition in vivo at 50 mg/kg (Rattus norvegicus [4]): 14%

O=C(CNC1CCCCCC1)Nc1nc2cc3nc(NC(=O)CNC4CCCCCC4)sc3cc2s1
Inhibition (Rattus norvegicus [1]): 0% | Activity (Rattus norvegicus [2]): 1% | inhibition in vivo at 50 mg/kg (Rattus norvegicus [3]): 59% | inhibition in vivo at 50 mg/kg (Rattus norvegicus [4]): 6%

Cl.Cl.O=C(CN1CCOCC1)Nc1nc2cc3nc(NC(=O)CN4CCOCC4)sc3cc2s1
Inhibition (Rattus norvegicus [1]): 17% | Activity (Rattus norvegicus [2]): -21% | inhibition in vivo at 50 mg/kg (Rattus norvegicus [3]): 21% | inhibition in vivo at 50 mg/kg (Rattus norvegicus [4]): 18%

O=C(CN1CCCC(CO)C1)Nc1nc2cc3nc(NC(=O)CN4CCCC(CO)C4)sc3cc2s1 (centres undefined)
Inhibition (Rattus norvegicus [1]): 16% | Activity (Rattus norvegicus [2]): -4% | inhibition in vivo at 50 mg/kg (Rattus norvegicus [3]): 47% | inhibition in vivo at 50 mg/kg (Rattus norvegicus [4]): 25%

O=C(CN1CCN(CC(F)(F)F)CC1)Nc1nc2cc3nc(NC(=O)CN4CCN(CC(F)(F)F)CC4)sc3cc2s1
Inhibition (Rattus norvegicus [1]): 25% | Activity (Rattus norvegicus [2]): -13% | inhibition in vivo at 50 mg/kg (Rattus norvegicus [3]): 10% | inhibition in vivo at 50 mg/kg (Rattus norvegicus [4]): 0%

O=C(CN1CCN(Cc2ccccc2)CC1)Nc1nc2cc3nc(NC(=O)CN4CCN(Cc5ccccc5)CC4)sc3cc2s1
Inhibition (Rattus norvegicus [1]): 26% | Activity (Rattus norvegicus [2]): -6% | inhibition in vivo at 50 mg/kg (Rattus norvegicus [3]): 6% | inhibition in vivo at 50 mg/kg (Rattus norvegicus [4]): 5%

Cc1c2nc(N)sc2c(C(=O)[O-])c2sc(N)nc12.[Na+]
Inhibition (Rattus norvegicus [1]): 22% | Activity (Rattus norvegicus [2]): -15% | inhibition in vivo at 50 mg/kg (Rattus norvegicus [3]): 0% | inhibition in vivo at 50 mg/kg (Rattus norvegicus [4]): 7%

O=C(CNC1CCCC1)Nc1nc2cc3nc(NC(=O)CNC4CCCC4)sc3cc2s1
Inhibition (Rattus norvegicus [1]): 13% | Activity (Rattus norvegicus [2]): 10% | inhibition in vivo at 50 mg/kg (Rattus norvegicus [3]): 70% | inhibition in vivo at 50 mg/kg (Rattus norvegicus [4]): 43%
